Assay results from ChEMBL document CHEMBL4118021, “Studies of TAK1-centered polypharmacology with novel covalent TAK1 inhibitors” (Bioorg Med Chem, 2017).

How the values were obtained:
[1] = target: T1, Inhibitor of nuclear factor kappa-B kinase subunit beta (Homo sapiens) (UniProt O14920); test: Inhibition of IKKb in human SKCO1 cells at 1 uM after 4 hrs using biotin labeled DLKPENIVLQQGEQR probe by mass-spectrometric analysis relative to control; type: cell-based
T1 sequence (whole entry): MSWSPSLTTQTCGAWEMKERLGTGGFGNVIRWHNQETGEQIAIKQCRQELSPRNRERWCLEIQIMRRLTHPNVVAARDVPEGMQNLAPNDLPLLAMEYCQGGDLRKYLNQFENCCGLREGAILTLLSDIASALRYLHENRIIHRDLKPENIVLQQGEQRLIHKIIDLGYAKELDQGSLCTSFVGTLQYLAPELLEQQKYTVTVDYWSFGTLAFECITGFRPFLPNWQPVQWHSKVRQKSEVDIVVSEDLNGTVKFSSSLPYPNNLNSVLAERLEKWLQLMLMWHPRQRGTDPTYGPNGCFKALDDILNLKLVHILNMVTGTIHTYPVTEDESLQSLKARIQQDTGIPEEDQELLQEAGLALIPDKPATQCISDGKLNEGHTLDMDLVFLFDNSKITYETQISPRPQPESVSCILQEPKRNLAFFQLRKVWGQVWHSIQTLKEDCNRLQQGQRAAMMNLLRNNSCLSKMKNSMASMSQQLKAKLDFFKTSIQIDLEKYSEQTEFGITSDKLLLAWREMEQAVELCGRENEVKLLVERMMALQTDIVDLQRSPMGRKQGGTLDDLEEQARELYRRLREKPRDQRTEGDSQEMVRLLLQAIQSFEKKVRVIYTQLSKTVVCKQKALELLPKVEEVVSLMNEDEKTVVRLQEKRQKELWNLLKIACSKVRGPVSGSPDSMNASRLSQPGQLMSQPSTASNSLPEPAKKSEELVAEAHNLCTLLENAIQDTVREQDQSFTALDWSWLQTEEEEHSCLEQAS

[2] = target: Mitogen-activated protein kinase kinase kinase 1 (Homo sapiens) (UniProt Q13233); test: Inhibition of MAP3K1 in human SKCO1 cells at 1 uM after 4 hrs using biotin labeled DVKGANLLIDSTGQR probe by mass-spectrometric analysis relative to control; type: cell-based
[3] = target: Microtubule-associated serine/threonine-protein kinase 3 (Homo sapiens) (UniProt O60307); test: Inhibition of MAST3 in human SKCO1 cells at 1 uM after 4 hrs using biotin labeled DLKPDNLLITSLGHIK probe by mass-spectrometric analysis relative to control; type: cell-based
[4] = target: T2, Mixed lineage kinase domain-like protein (Homo sapiens) (UniProt Q8NB16); test: Inhibition of MLKL in human SKCO1 cells at 1 uM after 4 hrs using biotin labeled APVAIKVFK probe by mass-spectrometric analysis relative to control; type: cell-based
T2 sequence (whole entry): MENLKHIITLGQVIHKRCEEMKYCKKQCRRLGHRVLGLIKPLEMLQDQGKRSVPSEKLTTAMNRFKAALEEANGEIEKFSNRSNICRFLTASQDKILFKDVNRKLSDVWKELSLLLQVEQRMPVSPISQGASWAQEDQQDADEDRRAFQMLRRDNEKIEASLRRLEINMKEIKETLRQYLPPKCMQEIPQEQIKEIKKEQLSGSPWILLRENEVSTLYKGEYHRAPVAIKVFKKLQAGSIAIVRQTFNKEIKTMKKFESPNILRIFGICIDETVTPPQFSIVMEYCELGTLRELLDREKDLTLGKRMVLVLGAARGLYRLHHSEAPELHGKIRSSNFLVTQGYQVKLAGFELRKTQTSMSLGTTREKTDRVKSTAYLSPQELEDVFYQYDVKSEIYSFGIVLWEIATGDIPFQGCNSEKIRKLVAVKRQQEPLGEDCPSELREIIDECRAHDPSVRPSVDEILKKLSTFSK

[5] = target: T3, Serine/threonine-protein kinase 4 (Homo sapiens) (UniProt Q13043); test: Inhibition of MST1 in human SKCO1 cells at 1 uM after 4 hrs using biotin labeled ETGQIVAIKQVPVESDLQEIIK probe by mass-spectrometric analysis relative to control; type: cell-based
T3 sequence (whole entry): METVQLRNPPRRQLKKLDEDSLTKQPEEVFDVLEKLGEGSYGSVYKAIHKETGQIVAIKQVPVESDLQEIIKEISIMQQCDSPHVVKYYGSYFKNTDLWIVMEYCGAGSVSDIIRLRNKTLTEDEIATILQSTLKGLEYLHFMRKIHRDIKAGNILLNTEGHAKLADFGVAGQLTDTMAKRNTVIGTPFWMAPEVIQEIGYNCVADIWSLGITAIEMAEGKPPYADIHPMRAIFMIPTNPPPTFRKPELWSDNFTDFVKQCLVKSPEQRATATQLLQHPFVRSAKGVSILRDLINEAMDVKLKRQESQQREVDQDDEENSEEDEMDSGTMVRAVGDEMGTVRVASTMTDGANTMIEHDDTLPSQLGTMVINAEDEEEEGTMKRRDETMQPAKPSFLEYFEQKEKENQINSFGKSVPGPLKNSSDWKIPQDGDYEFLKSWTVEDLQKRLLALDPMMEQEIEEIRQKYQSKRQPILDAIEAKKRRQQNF
In short: (§1)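 Live SK-CO-1 cells exposed to compound at 1 μM or DMSO for 4 h (KiNativ). Lysates then labeled with lysine-reactive ATP/ADP-biotin probe, and probe-labeled kinase peptides quantified by mass spectrometry. Percent inhibition of probe-dependent recovery calculated relative to DMSO-treated cells.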

[6] = target: Cyclin-dependent kinase 16 (Homo sapiens) (UniProt Q00536); test: Inhibition of PCTAIRE1 in human SKCO1 cells at 1 uM after 4 hrs using biotin labeled DLKPQNLLINER probe by mass-spectrometric analysis relative to control; type: cell-based; in short: as §1
[7] = target: Ribosomal protein S6 kinase alpha-1 (Homo sapiens) (UniProt Q15418); test: Inhibition of RSK1 domain1 in human SKCO1 cells at 1 uM after 4 hrs using biotin labeled LTDFGLSKEAIDHEKK probe by mass-spectrometric analysis relative to control; type: cell-based; in short: as §1
[8] = target: STE20-like serine/threonine-protein kinase SLK (Homo sapiens) (UniProt Q9H2G2); test: Inhibition of SLK in human SKCO1 cells at 1 uM after 4 hrs using biotin labeled DLKAGNILFTLDGDIK probe by mass-spectrometric analysis relative to control

Chain of Mitogen-activated protein kinase kinase kinase 1 (Homo sapiens) (Q13233 whole entry): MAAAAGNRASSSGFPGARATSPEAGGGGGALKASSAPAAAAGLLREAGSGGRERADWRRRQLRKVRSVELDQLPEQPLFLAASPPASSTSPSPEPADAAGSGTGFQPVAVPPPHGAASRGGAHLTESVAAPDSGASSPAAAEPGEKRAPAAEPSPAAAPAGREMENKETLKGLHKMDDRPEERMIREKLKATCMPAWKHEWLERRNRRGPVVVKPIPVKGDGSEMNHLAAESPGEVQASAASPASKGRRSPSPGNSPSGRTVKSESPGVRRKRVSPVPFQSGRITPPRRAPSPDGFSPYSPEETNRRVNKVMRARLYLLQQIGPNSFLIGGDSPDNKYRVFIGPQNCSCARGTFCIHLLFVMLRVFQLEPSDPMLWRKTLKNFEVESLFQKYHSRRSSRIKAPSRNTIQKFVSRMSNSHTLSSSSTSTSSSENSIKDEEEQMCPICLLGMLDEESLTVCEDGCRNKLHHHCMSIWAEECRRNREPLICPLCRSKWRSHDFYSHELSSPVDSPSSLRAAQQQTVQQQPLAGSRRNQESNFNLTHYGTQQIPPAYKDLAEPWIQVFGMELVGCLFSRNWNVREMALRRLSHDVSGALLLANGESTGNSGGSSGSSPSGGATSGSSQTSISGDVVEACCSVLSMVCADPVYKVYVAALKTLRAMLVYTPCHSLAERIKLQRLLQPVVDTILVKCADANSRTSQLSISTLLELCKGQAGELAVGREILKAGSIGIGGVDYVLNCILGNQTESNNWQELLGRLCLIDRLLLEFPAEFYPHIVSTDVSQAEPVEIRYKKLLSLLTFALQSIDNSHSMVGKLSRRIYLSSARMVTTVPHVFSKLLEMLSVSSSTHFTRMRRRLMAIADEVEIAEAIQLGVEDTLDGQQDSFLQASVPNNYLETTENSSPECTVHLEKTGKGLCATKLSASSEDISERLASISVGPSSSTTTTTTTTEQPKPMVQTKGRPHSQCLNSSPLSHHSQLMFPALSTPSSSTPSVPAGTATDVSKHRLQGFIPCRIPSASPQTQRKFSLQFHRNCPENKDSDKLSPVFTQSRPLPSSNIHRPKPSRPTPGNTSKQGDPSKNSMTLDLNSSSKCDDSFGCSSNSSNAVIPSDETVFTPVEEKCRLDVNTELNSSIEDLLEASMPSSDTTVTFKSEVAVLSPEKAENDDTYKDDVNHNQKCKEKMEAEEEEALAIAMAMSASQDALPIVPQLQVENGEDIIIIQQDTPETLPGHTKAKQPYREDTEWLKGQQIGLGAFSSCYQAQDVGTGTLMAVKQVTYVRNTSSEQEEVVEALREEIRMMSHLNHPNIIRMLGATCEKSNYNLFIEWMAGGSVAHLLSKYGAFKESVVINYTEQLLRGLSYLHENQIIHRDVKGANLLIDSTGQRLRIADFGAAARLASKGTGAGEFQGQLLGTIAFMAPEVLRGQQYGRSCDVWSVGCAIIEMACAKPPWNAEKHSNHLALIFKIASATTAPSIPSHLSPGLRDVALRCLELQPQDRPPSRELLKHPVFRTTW
Chain of Cyclin-dependent kinase 16 (Homo sapiens) (Q00536 whole entry, the tested form may be a part): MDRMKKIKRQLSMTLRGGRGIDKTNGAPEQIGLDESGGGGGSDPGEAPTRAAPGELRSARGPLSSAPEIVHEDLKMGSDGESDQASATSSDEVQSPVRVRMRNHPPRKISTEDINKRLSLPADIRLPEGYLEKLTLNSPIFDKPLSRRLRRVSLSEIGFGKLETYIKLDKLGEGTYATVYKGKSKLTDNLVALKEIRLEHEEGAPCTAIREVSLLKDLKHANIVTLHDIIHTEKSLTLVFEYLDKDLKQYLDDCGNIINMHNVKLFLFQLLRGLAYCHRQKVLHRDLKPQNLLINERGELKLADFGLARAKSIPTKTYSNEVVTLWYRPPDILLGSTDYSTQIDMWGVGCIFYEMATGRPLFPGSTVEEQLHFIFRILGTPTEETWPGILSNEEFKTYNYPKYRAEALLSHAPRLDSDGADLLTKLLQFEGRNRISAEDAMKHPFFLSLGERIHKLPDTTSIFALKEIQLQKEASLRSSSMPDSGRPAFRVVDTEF
Chain of Ribosomal protein S6 kinase alpha-1 (Homo sapiens) (Q15418 whole entry, the tested form may be a part): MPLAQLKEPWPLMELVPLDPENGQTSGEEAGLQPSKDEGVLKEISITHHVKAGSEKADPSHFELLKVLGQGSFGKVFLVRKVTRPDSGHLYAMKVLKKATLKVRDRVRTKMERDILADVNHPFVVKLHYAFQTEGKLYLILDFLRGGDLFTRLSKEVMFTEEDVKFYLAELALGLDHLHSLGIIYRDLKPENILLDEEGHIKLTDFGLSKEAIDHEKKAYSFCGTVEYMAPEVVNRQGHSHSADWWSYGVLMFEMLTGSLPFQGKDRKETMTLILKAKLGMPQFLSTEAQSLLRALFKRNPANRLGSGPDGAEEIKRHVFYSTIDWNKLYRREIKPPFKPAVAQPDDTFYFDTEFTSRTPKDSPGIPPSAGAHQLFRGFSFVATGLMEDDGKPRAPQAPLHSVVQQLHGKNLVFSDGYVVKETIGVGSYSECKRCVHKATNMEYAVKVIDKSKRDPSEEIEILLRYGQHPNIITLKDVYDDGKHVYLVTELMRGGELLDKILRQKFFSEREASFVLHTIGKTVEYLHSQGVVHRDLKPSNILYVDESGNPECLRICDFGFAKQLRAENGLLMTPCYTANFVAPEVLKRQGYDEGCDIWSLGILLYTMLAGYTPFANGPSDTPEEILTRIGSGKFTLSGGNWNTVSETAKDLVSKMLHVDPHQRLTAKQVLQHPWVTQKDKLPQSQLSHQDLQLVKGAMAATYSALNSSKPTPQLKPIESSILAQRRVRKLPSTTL
Chain of Microtubule-associated serine/threonine-protein kinase 3 (Homo sapiens) (O60307 whole entry, the tested form may be a part): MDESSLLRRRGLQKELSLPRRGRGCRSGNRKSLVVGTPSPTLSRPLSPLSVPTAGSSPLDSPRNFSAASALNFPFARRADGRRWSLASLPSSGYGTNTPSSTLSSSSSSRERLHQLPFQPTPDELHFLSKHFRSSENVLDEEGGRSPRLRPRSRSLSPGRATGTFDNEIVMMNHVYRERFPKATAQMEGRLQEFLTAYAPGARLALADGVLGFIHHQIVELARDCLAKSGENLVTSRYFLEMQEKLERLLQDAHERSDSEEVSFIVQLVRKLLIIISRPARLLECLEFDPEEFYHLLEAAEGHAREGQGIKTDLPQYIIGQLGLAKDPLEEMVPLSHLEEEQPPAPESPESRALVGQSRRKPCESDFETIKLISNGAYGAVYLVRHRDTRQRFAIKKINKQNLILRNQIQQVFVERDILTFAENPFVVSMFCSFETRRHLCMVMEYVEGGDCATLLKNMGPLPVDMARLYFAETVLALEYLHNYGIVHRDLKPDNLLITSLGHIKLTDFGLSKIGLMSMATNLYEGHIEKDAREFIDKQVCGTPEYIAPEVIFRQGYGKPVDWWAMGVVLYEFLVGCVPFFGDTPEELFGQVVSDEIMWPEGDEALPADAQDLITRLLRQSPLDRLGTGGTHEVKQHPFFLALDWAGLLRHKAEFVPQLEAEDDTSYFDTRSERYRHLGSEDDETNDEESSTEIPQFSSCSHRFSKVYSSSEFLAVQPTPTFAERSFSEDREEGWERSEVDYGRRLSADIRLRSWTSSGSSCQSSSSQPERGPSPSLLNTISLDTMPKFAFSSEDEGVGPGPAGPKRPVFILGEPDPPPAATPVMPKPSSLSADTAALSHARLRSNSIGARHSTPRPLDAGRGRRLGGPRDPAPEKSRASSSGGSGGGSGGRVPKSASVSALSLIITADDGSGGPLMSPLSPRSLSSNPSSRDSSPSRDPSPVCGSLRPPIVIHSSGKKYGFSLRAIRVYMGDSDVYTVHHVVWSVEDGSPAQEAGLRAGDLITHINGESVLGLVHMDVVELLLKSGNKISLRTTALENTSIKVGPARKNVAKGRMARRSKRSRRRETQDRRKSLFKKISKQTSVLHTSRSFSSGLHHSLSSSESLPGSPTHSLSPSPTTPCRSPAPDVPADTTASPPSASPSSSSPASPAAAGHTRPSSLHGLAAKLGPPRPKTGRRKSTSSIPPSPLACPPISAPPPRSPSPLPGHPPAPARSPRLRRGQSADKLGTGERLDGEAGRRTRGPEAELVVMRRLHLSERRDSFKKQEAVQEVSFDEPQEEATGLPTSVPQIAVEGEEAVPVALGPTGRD

Structure (SMILES) | inhibition [1] [%] | inhibition [2] [%] | inhibition [3] [%] | inhibition [4] [%] | inhibition [5] [%] | inhibition [6] [%] | inhibition [7] [%] | inhibition [8] [%]
COc1cc(O)c2c(c1)/C=C/C[C@H](O)[C@H](O)C(=O)/C=C\C[C@H](C)OC2=O | -3 | 51.4 | 39.2 | 56.6 | -4.7 | -6.3 | 54.5 | 66
C=CC(=O)Nc1ccccc1Nc1nc(Nc2ccc(N3CCN(C)CC3)cc2)ncc1Cl | 15.3 | 78.5 | 13.2 | 52.3 | -6.4 | -3.2 | 56.2 | 76.3
C=CC(=O)Nc1ccccc1Oc1nc(Nc2cnn(CCOC)c2)ncc1Cl | -9 | 59.7 | 30.6 | 53.7 | -0.9 | -5.9 | 33.5 | 61.2
